From article PMC6923798 (Bioorganic chemistry, 2018)
Like-named read-outs stand apart in the source and are kept apart here.

Columns and labels:
EGFR = EGFR (Homo sapiens, UniProt P00533); test: EGFR kinase assay; type: biochemical
c-Src = c-Src (Homo sapiens, UniProt P12931); test: Src kinase assay; type: biochemical
IL-6 = IL-6 ELISA in K-562 cells; type: cell-based, human; conditions: Homo sapiens, K562, 24 h, read-out: IL-6 protein levels (% of control)
Method in brief: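 K-562 cells exposed 24 h to vehicle (DMSO), test compound at 10 μM or dexamethasone (positive control). IL-6 secreted into cell-free supernatant quantified by human IL-6 ELISA kit. Expressed as % of vehicle control, mean ± SD of three independent experiments, each in triplicate. Time course: in 12-well plates, medium changed when compound (10 μM) added, and media sampled at 0, 1, 4, 8, 12, 24, 48 h.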

K-562 = test: MTT anti-proliferative assay; type: cell-based, human; conditions: read-out: IC50 ± SD, K-562
KG-1a = test: MTT anti-proliferative assay; type: cell-based, human; conditions: read-out: IC50 ± SD, KG-1a
Jurkat = test: MTT anti-proliferative assay; type: cell-based, human; conditions: read-out: IC50 ± SD, Jurkat
STAT3 = STAT3 activation assay; type: cell-based, human; conditions: K-562 cells, 10 μM, 24 h, nuclear extracts
Method in brief: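 K562 cells seeded overnight in 10 cm plates, then given vehicle, test compound (10 μM) or WP1066 (positive control) for 24 h. Nuclear fractions extracted by kit. STAT3 activation measured in nuclear extracts by TransAM STAT3 ELISA per manufacturer. Mean ± SD of three independent experiments, each in triplicate.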

RPMI-8226 cell line = test: NCI in vitro one dose anticancer assay; type: cell-based; conditions: Homo sapiens, RPMI-8226, 48 h, read-out: % growth inhibition
Method in brief: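 NCI protocol. Test compound added once at 10−5 M to ~60 human tumour lines from nine subpanels. Incubated 48 h at 37 °C, 5% CO2, 95% air, 100% relative humidity. Endpoint by sulforhodamine B protein staining with spectrophotometric absorbance. Growth of treated cells reported as percent of untreated cells.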

[1] = read-out: EGFR (IC50 μM), PGT substrate, ATP 50 μM
[2] = read-out: Src (IC50 μM), PGT substrate, ATP 50 μM

c-Src, sequence (P12931 whole entry): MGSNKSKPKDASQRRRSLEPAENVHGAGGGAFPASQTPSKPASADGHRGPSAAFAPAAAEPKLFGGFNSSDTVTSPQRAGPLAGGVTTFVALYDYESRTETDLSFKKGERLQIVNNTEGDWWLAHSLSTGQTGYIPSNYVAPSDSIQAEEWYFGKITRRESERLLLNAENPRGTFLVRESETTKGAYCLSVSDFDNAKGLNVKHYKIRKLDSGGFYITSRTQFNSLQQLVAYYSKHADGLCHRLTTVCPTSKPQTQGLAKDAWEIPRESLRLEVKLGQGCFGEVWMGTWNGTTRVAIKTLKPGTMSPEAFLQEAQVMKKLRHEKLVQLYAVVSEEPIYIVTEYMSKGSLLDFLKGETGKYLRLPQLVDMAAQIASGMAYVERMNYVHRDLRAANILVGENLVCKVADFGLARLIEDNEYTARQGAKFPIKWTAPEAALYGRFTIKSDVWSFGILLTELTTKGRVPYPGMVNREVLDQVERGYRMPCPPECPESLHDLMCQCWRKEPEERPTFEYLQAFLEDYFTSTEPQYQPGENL
EGFR, sequence (P00533 25-1210): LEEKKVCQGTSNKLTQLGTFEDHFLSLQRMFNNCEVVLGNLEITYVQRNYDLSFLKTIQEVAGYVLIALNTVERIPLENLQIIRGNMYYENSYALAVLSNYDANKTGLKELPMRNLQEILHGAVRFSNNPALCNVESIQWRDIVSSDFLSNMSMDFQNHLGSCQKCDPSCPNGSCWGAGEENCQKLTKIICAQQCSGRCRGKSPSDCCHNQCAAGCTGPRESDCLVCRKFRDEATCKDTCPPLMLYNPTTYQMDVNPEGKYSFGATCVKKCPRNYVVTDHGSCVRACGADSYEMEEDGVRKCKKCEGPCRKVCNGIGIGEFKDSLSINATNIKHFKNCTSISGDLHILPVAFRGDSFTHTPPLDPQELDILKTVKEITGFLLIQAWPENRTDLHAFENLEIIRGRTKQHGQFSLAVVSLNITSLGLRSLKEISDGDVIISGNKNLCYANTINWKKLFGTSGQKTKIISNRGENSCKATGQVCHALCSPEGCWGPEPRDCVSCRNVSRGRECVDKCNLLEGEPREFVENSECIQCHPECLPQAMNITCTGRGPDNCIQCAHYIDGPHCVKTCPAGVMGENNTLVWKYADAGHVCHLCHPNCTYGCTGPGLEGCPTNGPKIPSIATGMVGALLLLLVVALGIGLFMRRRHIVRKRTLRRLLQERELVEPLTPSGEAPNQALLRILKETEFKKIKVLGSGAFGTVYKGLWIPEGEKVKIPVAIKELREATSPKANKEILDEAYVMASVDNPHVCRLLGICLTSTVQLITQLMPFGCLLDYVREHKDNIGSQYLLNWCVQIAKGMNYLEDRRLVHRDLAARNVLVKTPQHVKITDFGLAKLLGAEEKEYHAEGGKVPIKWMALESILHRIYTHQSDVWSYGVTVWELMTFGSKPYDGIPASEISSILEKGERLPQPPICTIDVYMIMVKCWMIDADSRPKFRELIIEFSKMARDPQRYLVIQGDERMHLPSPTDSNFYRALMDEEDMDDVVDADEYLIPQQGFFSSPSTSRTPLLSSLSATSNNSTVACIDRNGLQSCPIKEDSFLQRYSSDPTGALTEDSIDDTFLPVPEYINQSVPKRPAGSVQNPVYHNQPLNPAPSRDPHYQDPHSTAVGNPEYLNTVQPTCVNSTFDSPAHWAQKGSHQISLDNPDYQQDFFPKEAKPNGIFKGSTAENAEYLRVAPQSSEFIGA

SMILES | IC50 (EGFR) [µM] | IC50 (c-Src) [µM] | IC50 (K-562; Homo sapiens, K562, 24 h) [µM] | IC50 (Jurkat; Homo sapiens, Jurkat, 24 h) [µM] | IC50 (K-562; MTT, 24 h treatment) [µM] | IC50 (Jurkat; MTT, 24 h treatment) [µM] | IC50 (EGFR; [1]) [µM] | IC50 (c-Src; [2]) [µM] | activity at 10 µM (IL-6) [%] | IC50 (KG-1a; Homo sapiens, KG-1a, 24 h) [µM] | inhibition of STAT3 activation (STAT3) | inhibition at 10 µM (RPMI-8226 cell line) [%] | IC50 (KG-1a; MTT, 24 h treatment) [µM]
COc1cc(-c2nnc(SCC(=O)Nc3ccc(C(=O)C=Cc4ccc(Cl)cc4)cc3)o2)cc(OC)c1OC [Compound 8u, N-(4-(3-(4-Chlorophenyl)acryloyl)phenyl)-2-((5-(3,4,5-trimethoxy-phenyl)-1,3,4-oxadiazol-2-yl)thio)acetamide] | 55.4 ± 4.35 | 53.1 ± 5.6 | 84.2 ± 4.36 | > 100 |  |  |  |  | 82 to 98 | 95.7 ± 2.48 |  |  | 
O=C(CSc1nnc(-c2ccc(Cl)cc2)o1)Nc1ccc(C(=O)C=Cc2ccc(Cl)cc2)cc1 [Compound 8f, 2-((5-(4-Chlorophenyl)-1,3,4-oxadiazol-2-yl)thio)-N-(4-(3-(4-chloro-phenyl)acryloyl)phenyl)acetamide] | 64.7 ± 3.65 | 50.3 ± 3.5 | 82.3 ± 3.08 | 88.6 ± 1.35 |  |  |  |  | 82 to 98 | 91.5 ± 4.15 |  |  | 
O=C(CSc1nnc(-c2ccccc2)o1)Nc1ccc(C(=O)C=Cc2ccc(Cl)cc2)cc1 [Compound 8b, N-(4-(3-(4-Chlorophenyl)acryloyl)phenyl)-2-((5-phenyl-1,3,4-oxadiazol-2-yl)thio)acetamide] | 35.1 ± 1.36 | 44.1 ± 3.5 | 75.4 ± 4.61 | 78.7 ± 2.13 |  |  |  |  | 30 to 75 | 82.2 ± 4.56 | moderate activities |  | 
COc1ccc(-c2nnc(SCC(=O)Nc3ccc(C(=O)C=Cc4ccccc4)cc3)o2)cc1OC [Compound 8o, N-(4-Cinnamoylphenyl)-2-((5-(3,4-dimethoxyphenyl)-1,3,4-oxadiazol-2-yl)thio)acetamide] | 71.1 ± 3.25 | 51.2 ± 5.6 | 58.4 ± 5.45 | 94.1 ± 5.31 |  |  |  |  | 82 to 98 | 65.6 ± 2.31 |  |  | 
N.N.[Cl][Pt][Cl] [Cisplatin, reference compound] |  |  |  |  | 3.21 ± 0.45 | 15.1 ± 1.35 |  |  |  |  |  |  | 12.2 ± 3.41
COc1cc(C=CC(=O)c2ccc(NC(=O)CSc3nnc(-c4ccc(Cl)cc4)o3)cc2)cc(OC)c1OC [Compound 8i, 2-(5-(4-Chlorophenyl)-1,3,4-oxadiazol-2-ylthio)-N-(4-(3-(3,4,5-trimethoxyphenyl)acryloyl)phenyl)acetamide] | 29.3 ± 3.65 | 43.7 ± 3.5 | 55.3 ± 4.89 | 62.6 ± 1.37 |  |  |  |  |  | 79 ± 3.02 |  |  | 
COc1ccc(-c2nnc(SCC(=O)Nc3ccc(C(=O)C=Cc4ccc(OC)c(OC)c4)cc3)o2)cc1 [Compound 8m] |  |  |  |  | 23.1 ± 0.28 | 28.4 ± 0.85 | 10.2 ± 0.36 | 12.5 ± 0.3 |  |  |  |  | 31.5 ± 0.42
COc1ccc(C=CC(=O)c2ccc(NC(=O)CSc3nnc(-c4cc(OC)c(OC)c(OC)c4)o3)cc2)cc1OC [Compound 8w, N-(4-(3-(3,4-Dimethoxyphenyl)acryloyl)phenyl)-2-((5-(3,4,5-trimethoxyphenyl)-1,3,4-oxadiazol-2-yl)thio)acetamide] | 48.3 ± 2.36 | 60.3 ± 2.5 | 90.3 ± 2.91 | > 100 |  |  |  |  | 82 to 98 | > 100 |  |  | 
COc1cc(C=CC(=O)c2ccc(NC(=O)CSc3nnc(-c4ccccc4)o3)cc2)cc(OC)c1OC [Compound 8d, N-(4-(3-(3.4.5-Trimethoxyphenyl)acryloyl)phenyl)-2-((5-phenyl-1,3,4-oxadiazol-2-yl)thio)acetamide] |  |  |  |  | 22.8 ± 1.32 | 28.3 ± 0.62 | 11.2 ± 1.25 | 13.4 ± 1.6 |  |  |  |  | 31.3 ± 1.05
COc1ccc(C=CC(=O)c2ccc(NC(=O)CSc3nnc(-c4ccccc4)o3)cc2)cc1OC [Compound 8c, N-(4-(3-(3,4-Dimethoxyphenyl)acryloyl)phenyl)-2-((5-phenyl-1,3,4-oxadiazol-2-yl)thio)acetamide] | 64.3 ± 3.56 | 57.3 ± 2.4 | 69.5 ± 5.15 | 75.2 ± 1.25 |  |  |  |  | 82 to 98 | 95.2 ± 3.88 |  |  | 
COc1ccc(C=CC(=O)c2ccc(NC(=O)CSc3nnc(-c4ccc(OC)c(OC)c4)o3)cc2)cc1OC [Compound 8r, 2-((5-(3,4-Dimethoxyphenyl)-1,3,4-oxadiazol-2-yl)thio)-N-(4-(3-(3,4-di-methoxyphenyl)acryloyl)phenyl)acetamide] | 63.3 ± 2.36 | 76.2 ± 3.65 | > 100 | > 100 |  |  |  |  | 82 to 98 | 93.1 ± 1.14 |  |  | 
COc1ccc(C=CC(=O)c2ccc(NC(=O)CSc3nnc(-c4ccc(Cl)cc4)o3)cc2)cc1OC [Compound 8h, 2-(5-(4-Chlorophenyl)-1,3,4-oxadiazol-2-ylthio)-N-(4-(3-(3,4-dimethoxy-phenyl)acryloyl)phenyl)acetamide] | 30.2 ± 2.35 | 41.4 ± 4.5 | 72.1 ± 3.32 | 78.1 ± 2.1 |  |  |  |  |  | 84.6 ± 5.21 |  |  | 

Continued by falling IC50 (EGFR), values first:

IC50 (EGFR) [µM] | IC50 (c-Src) [µM] | IC50 (K-562; Homo sapiens, K562, 24 h) [µM] | IC50 (Jurkat; Homo sapiens, Jurkat, 24 h) [µM] | IC50 (K-562; MTT, 24 h treatment) [µM] | IC50 (Jurkat; MTT, 24 h treatment) [µM] | IC50 (EGFR; [1]) [µM] | IC50 (c-Src; [2]) [µM] | SMILES | activity at 10 µM (IL-6) [%] | IC50 (KG-1a; Homo sapiens, KG-1a, 24 h) [µM] | inhibition of STAT3 activation (STAT3) | inhibition at 10 µM (RPMI-8226 cell line) [%] | IC50 (KG-1a; MTT, 24 h treatment) [µM]
22.3 ± 2.35 | 40.2 ± 1.34 | 73.2 ± 3.72 | 76.4 ± 1.31 |  |  |  |  | COc1cc(-c2nnc(SCC(=O)Nc3ccc(C(=O)C=Cc4ccccc4)cc3)o2)cc(OC)c1OC [Compound 8t, N-(4-Cinnamoylphenyl)-2-((5-(3,4,5-trimethoxyphenyl)-1,3,4-oxadiazol-2-yl)thio)acetamide] | 30 to 75 | 84.6 ± 1.28 |  |  | 
18.3 ± 2.35 | 33.6 ± 2.35 | 58.4 ± 3.75 | 62.7 ± 2.71 |  |  |  |  | COc1ccc(-c2nnc(SCC(=O)Nc3ccc(C(=O)C=Cc4ccc(Cl)cc4)cc3)o2)cc1 [Compound 8k, 2-(5-(4-Methoxyphenyl)-1,3,4-oxadiazol-2-ylthio)-N-(4-(3-(4-chloro-phenyl)acryloyl)phenyl)acetamide] |  | 71.1 ± 1.22 |  |  | 
12.7 ± 1.25 | 22.1 ± 2.15 | 13.1 ± 1.65 | 41.2 ± 0.91 |  |  |  |  | COc1ccc(C=CC(=O)c2ccc(NC(=O)CSc3nnc(-c4ccc(Cl)cc4)o3)cc2)cc1 [Compound 8g, 2-(5-(4-Chlorophenyl)-1,3,4-oxadiazol-2-ylthio)-N-(4-(3-(4-methoxy-phenyl)acryloyl)phenyl)acetamide] |  | 55.6 ± 1.34 |  |  | 
12.3 ± 1.35 | 25 ± 3.46 | 35.2 ± 2.05 | 33.3 ± 1.22 |  |  |  |  | COc1ccc(/C=C/C(=O)c2ccc(NC(=O)CSc3nnc(-c4ccc(OC)cc4)o3)cc2)cc1 [Compound 8l, 2-(5-(4-Methoxyphenyl)-1,3,4-oxadiazol-2-ylthio)-N-(4-((E)-3-(4-methoxyphenyl)acryloyl)phenyl)acetamide] |  | 38.3 ± 2.45 |  |  | 
11.5 ± 1.24 | 25.3 ± 1.56 | 22.6 ± 2.34 | 31.1 ± 0.46 |  |  |  |  | COc1ccc(-c2nnc(SCC(=O)Nc3ccc(C(=O)C=Cc4ccccc4)cc3)o2)cc1 [Compound 8j, 2-(5-(4-Methoxyphenyl)-1,3,4-oxadiazol-2-ylthio)-N-(4-(3-phenylacryloyl)phenyl)acetamide] |  | 25.2 ± 0.48 |  | 31.3 to 144 | 
11.4 ± 1.54 | 29.5 ± 1.23 | 40.2 ± 2.82 | 31.9 ± 1.3 |  |  |  |  | COc1ccc(C=CC(=O)c2ccc(NC(=O)CSc3nnc(-c4ccc(OC)c(OC)c4)o3)cc2)cc1 [Compound 8q, 2-((5-(3,4-Dimethoxyphenyl)-1,3,4-oxadiazol-2-yl)thio)-N-(4-(3-(4-methoxyphenyl)acryloyl)phenyl)acetamide] | 30 to 75 | 45.3 ± 2.31 | moderate activities |  | 
